From PMC8969127 (Molecular Pharmacology, 2022)
Read-outs that look alike come from different tables or passages of the source.

Legend:
Assay type in all cases: cell-based
CatSper [1] = target: T1, CatSper (Homo sapiens, UniProt Q7RTX7+Q86XQ3+Q8NEC5+Q96P56); test: Human sperm calcium influx assay, activation; settings: for Emax: read-out: Emax, %, Steroid Alone; for Emax, %, Steroid Alone: percent of response to saturating PROG (3 µM); for fold less potent than PROG (calcium influx): relative to PROG; for fold lower activity than the corresponding pregnanolones (10–11): hydroxylation of the 21 position
Outline: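 Semen from healthy donors was liquefied at 37 °C, washed twice in low pH/low K+ buffer (pH 6.7, 0.2 mM CaCl2), then loaded with 10 µM Fluo-4-AM plus 1 mM probenecid, 30 min, room temperature, dark. On FLIPR, buffer was added first, then openers 2 min later. Fluorescence was read for 7 min at 2-s intervals. EC50 came from 8-point, 3-fold dilutions in duplicate, peak height, four-parameter fit. Emax is relative to 3 µM progesterone. Activators were retested with 30 µM mibefradil.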

human sperm = test: Computer-assisted sperm analysis
Outline: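 Donor semen was liquefied ≥40 min at 37 °C, then swim-up in HAM's F10 for 1 h at 37 °C, 5% CO2. Cells were adjusted to 10x10^6/mL and capacitated in HAM's F10 with 5% BSA and 15 mM NaHCO3 at 37 °C, 5% CO2, with test compound or DMSO. HAM was induced with 100 nM progesterone or 100 nM PGE1. CASA at 37 °C used ≥10 fields, ≥200 cells. Motility classes came from VAP/VSL/VCL-derived LIN and STR, normalized to vehicle controls, ≥3 experiments.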

CatSper [2] = target: T1, CatSper; settings: for IC50: human sperm, mean ±SD
[3] = pEC50, calcium influx, Steroid Alone, human sperm, mean ±SD

Row | Compound | EC50 (CatSper [1]; [3]) | Emax (CatSper [1]) | pEC50, calcium influx, Steroid Alone (CatSper [1]; human sperm, mean ±SD) | Emax, %, Steroid Alone (CatSper [1]) | other results
1 | CCCCC[C@H](O)/C=C/[C@H]1[C@H](O)CC(=O)[C@@H]1CCCCCCC(=O)O [compound 2, prostaglandin E1] | 3.98 nM | 101% | – | – | –
2 | CC(=O)[C@H]1CC[C@H]2[C@@H]3CC[C@H]4C[C@H](O)CC[C@]4(C)[C@H]3CC[C@]12C [compound 10, 3α,5α-pregnanolone] | – | – | 6.56 ± 0.21 | 85% | –
3 | CC(=O)[C@H]1CC[C@H]2[C@@H]3CC[C@@H]4C[C@H](O)CC[C@]4(C)[C@H]3CC[C@]12C [compound 11, 3α,5β-pregnanolone] | – | – | 6.26 ± 0.25 | 102% | –
4 | CC(=O)[C@H]1CC[C@H]2[C@@H]3CC[C@H]4C[C@@H](O)CC[C@]4(C)[C@H]3CC[C@]12C [compound 12, 3β,5α-pregnanolone] | – | – | 7.16 ± 0.11 | 99% | –
5 | CC(=O)[C@H]1CC[C@H]2[C@@H]3CC[C@@H]4C[C@@H](O)CC[C@]4(C)[C@H]3CC[C@]12C [compound 13, 3β,5β-pregnanolone] | – | – | 6.89 ± 0.20 | 92% | –
6 | CC(=O)[C@H]1CC[C@H]2[C@@H]3CC[C@H]4CC(=O)CC[C@]4(C)[C@H]3CC[C@]12C [compound 14, 5α-dihydroprogesterone] | – | – | 6.99 ± 0.05 | 87% | fold less potent than PROG (calcium influx) (CatSper [1]): ~30 fold
7 | CC(=O)[C@H]1CC[C@H]2[C@@H]3CC[C@H]4CC(=O)CC[C@]4(C)[C@H]3CC[C@]12C [compound 15, 5β-dihydroprogesterone] | – | – | 6.87 ± 0.17 | 95% | fold less potent than PROG (calcium influx) (CatSper [1]): ~30 fold
8 | CC(=O)[C@H]1CC[C@H]2[C@@H]3C[C@@H]4O[C@@]45CC(=O)CC[C@]5(C)[C@H]3CC[C@]12C [compound 16, 5α,6α-epoxypregnan-3,20-dione] | 832 nM | 83% | – | – | –
9 | CC(=O)[C@H]1CC[C@H]2[C@@H]3C[C@H]4O[C@]45CC(=O)CC[C@]5(C)[C@H]3CC[C@]12C [compound 17, 5β,6β-epoxypregnan-3,20-dione] | 417 nM | 84% | – | – | –
10 | CC(=O)[C@H]1CC[C@H]2[C@@H]3CCC4=CC(=O)C(C)(C)C[C@]4(C)[C@H]3CC[C@]12C [compound 18, 2,2-dimethylprogesterone] | – | – | 6.31 ± 0.16 | 99% | fold less potent than PROG (calcium influx) (CatSper [1]): 135 fold
11 | CC(=O)[C@H]1CC[C@H]2[C@@H]3C[C@@H](C)C4=CC(=O)CC[C@]4(C)[C@H]3CC[C@]12C [compound 19, 6β-methylprogesterone] | – | – | 6.58 ± 0.12 | 90% | –
12 | CC(=O)[C@H]1CC[C@H]2[C@@H]3C[C@H](C)C4=CC(=O)CC[C@]4(C)[C@H]3CC[C@]12C [compound 20, 6α-methylprogesterone] | – | – | 6.16 ± 0.14 | 96% | fold less potent than PROG (calcium influx) (CatSper [1]): 190 fold
13 | CC(=O)[C@H]1CC[C@H]2[C@@H]3C[C@@H](O)C4=CC(=O)CC[C@]4(C)[C@H]3CC[C@]12C [compound 21, 6β-hydroxyprogesterone] | – | – | 6.91 ± 0.10 | 116% | –
14 | CC(=O)[C@H]1CC[C@H]2[C@@H]3C[C@@H](C)[C@@]4(O)CC(=O)CC[C@]4(C)[C@H]3CC[C@]12C [compound 22, 5α-hydroxy-6β-methylpregnan-3,20-dione] | 5010 nM | 95% | – | – | –
15 | CC(=O)[C@H]1CC[C@H]2[C@@H]3CCC4=CC(=O)CC[C@]4(C)[C@H]3[C@@H](O)C[C@]12C [compound 23, 11β-hydroxyprogesterone] | 18.6 nM | 90% | – | – | fold less potent than PROG (calcium influx) (CatSper [1]): 5 fold
16 | CC(=O)[C@H]1CC[C@H]2[C@@H]3CCC4=CC(=O)CC[C@]4(C)[C@H]3[C@H](O)C[C@]12C [compound 24, 11α-hydroxyprogesterone] | – | – | 6.90 ± 0.08 | 100% | fold less potent than PROG (calcium influx) (CatSper [1]): 35 fold
17 | CC(=O)C1(O)CCC2C3CCC4=CC(=O)CCC4(C)C3CCC21C (stereo not drawn) [compound 25, 17α-hydroxyprogesterone] | 10.5 nM | 115% | – | – | fold less potent than PROG (calcium influx) (CatSper [1]): threefold

Row | Compound | EC50 (CatSper [1]; [3]) | Emax (CatSper [1]) | pEC50, calcium influx, Steroid Alone (CatSper [1]; human sperm, mean ±SD) | Emax, %, Steroid Alone (CatSper [1]) | other results
18 | C[C@]12CC[C@@H](O)C[C@H]1CC[C@@H]1[C@@H]2CC[C@]2(C)[C@@H](C(=O)CO)CC[C@@H]12 [compound 26, 3α,5β-THDOC] | – | – | 5.80 ± 0.26 | 100% | fold lower activity than the corresponding pregnanolones (10–11) (CatSper [1]): threefold; fold less potent than PROG (calcium influx) (CatSper [1]): ≥ 240 fold
19 | C[C@]12CC[C@@H](O)C[C@@H]1CC[C@@H]1[C@@H]2CC[C@]2(C)[C@@H](C(=O)CO)CC[C@@H]12 [compound 27, 3α,5α-THDOC] | – | – | 6.05 ± 0.21 | 96% | fold lower activity than the corresponding pregnanolones (10–11) (CatSper [1]): threefold; fold less potent than PROG (calcium influx) (CatSper [1]): ≥ 240 fold
20 | CC(=O)[C@H]1[C@H](O)C[C@H]2[C@@H]3CCC4=CC(=O)CC[C@]4(C)[C@H]3CC[C@@]21C [compound 28, 16α-hydroxyprogesterone] | – | – | 6.77 ± 0.18 | 106% | fold less potent than PROG (calcium influx) (CatSper [1]): 46 fold
21 | CC(=O)O[C@]1(C(C)=O)CC[C@H]2[C@@H]3CCC4=CC(=O)CC[C@]4(C)[C@H]3CC[C@@]21C [compound 29, 17α-acetoxyprogesterone] | – | – | – | 31% | –
22 | CC(=O)[C@@]1(O)CC[C@H]2[C@@H]3C[C@H](C)C4=CC(=O)CC[C@]4(C)[C@H]3CC[C@@]21C [compound 30, 17α-hydroxy-6α-methylprogesterone] | – | – | 6.33 ± 0.10 | 96% | fold reduction of activity relative to 17α-hydroxyprogesterone (CatSper [1]; addition of a 6α-methyl group): 47 fold
23 | C[C@]12CCC(=O)C=C1[C@@H]1C[C@@H]1[C@H]1[C@@H]3[C@@H]4C[C@@H]4[C@@]4(CCC(=O)O4)[C@@]3(C)CC[C@@H]12 [compound 31, drospirenone] | 525 nM | 115% | – | – | –
24 | CC(=O)[C@@]1(O)CC[C@H]2[C@@H]3CCC4=CC(=O)CCC4=C3[C@@H](c3ccc(N(C)C)cc3)C[C@@]21C [compound 32, ulipristal] | 3550 nM | 106% | – | – | –
25 | CC#C[C@]1(O)CC[C@H]2[C@@H]3CCC4=CC(=O)CCC4=C3[C@@H](c3ccc(N(C)C)cc3)C[C@@]21C [compound 33, mifepristone (RU-486)] | 4680 nM | 109% | – | – | –
26 | CC(=O)O[C@]1(C(C)=O)CC[C@H]2[C@@H]3CCC4=CC(=O)CCC4=C3[C@@H](c3ccc(N(C)C)cc3)C[C@@]21C [compound 34, ulipristal acetate] | > 10000 nM | 27% | – | – | –
27 | C=C1C[C@H]2[C@@H]3CCC4=CC(=O)CC[C@@H]4[C@H]3CC[C@]2(C)[C@@]1(OC(C)=O)C(C)=O [compound 35, segesterone acetate] | – | – | <5 | 57% | –
28 | C[C@]12CC[C@H]3[C@@H](CCC4=CC(=O)CC[C@@]43C)[C@@H]1CC[C@@H]2O [compound 36, testosterone] | – | 114% | – | – | EC50 (CatSper [1]): 219 nM
29 | C[C@]12CC[C@@H]3c4ccc(O)cc4CC[C@H]3[C@@H]1CC[C@@H]2O [compound 37, 17β-estradiol] | 295 nM | 94% | – | – | –
30 | C[C@H]1C[C@]2(C)[C@@H](O)CC[C@H]2[C@@H]2CCC3=CC(=O)CC[C@@H]3[C@H]21 [compound 38, 11β-methyl-19-nortestosterone] | – | – | 6.37 ± 0.32 | 85% | –
31 | C[C@@H]1CC2=CC(=O)CC[C@@H]2[C@H]2CC[C@]3(C)[C@@H](O)CC[C@H]3[C@@H]21 [compound 39, 7α-methyl-19-nortestosterone] | – | – | 6.25 ± 0.37 | 86% | –
32 | C[C@@H]1CC2=CC(=O)CC[C@@H]2[C@@H]2[C@@H]1[C@@H]1CC[C@H](O)[C@@]1(C)C[C@@H]2C [compound 40, 7α,11β-dimethylandrolone] | – | – | 6.06 ± 0.49 | 80% | –
33 | C[C@H]1C[C@]2(C)[C@@H](O)CC[C@H]2[C@H]2[C@H]1[C@H]1CCC(=O)C=C1C[C@@H]2C [compound 41, 7β,11β-dimethylandrolone] | – | – | 5.41 ± 0.24 | 42% | –
34 | COCC(=O)O[C@]1(CCN(C)CCCc2nc3ccccc3[nH]2)CCc2cc(F)ccc2[C@@H]1C(C)C [mibefradil] | – | – | – | – | concentration that completely ablated total and progressive motility (human sperm; CASA, human sperm): 30 µM; concentration that completely ablated HAM (human sperm; HAM induced with 100 nM PROG or 100 nM PGE1, 4 hours, capacitating conditions): 10 µM; calcium influx elicited by the blocker itself (CatSper [1]; ML218 up to 100 µM, mibefradil at higher concentrations): we did not observe a mibefradil-induced calcium influx; block of calcium influx for all modes of channel opening (CatSper [2]; blocker 30 µM): completely blocked influx; IC50 (CatSper [2]; pIC50, inhibition of PGE1-induced calcium influx, opener 10 nM PGE1 (EC80)): 8320 nM; IC50 (CatSper [2]; pIC50, inhibition of l-sirenin-induced calcium influx, opener 3 µM l-sirenin (EC80)): 8130 nM
